Reference: ChEMBL document CHEMBL1127041, “(Imidazolylphenyl)pyrrol-2-one inhibitors of cardiac cAMP phosphodiesterase” (J Med Chem, 1993)
The source made the active and inactive calls. No cut-off for these calls is given here.

Columns and labels:
Canis familiaris [1] = experiment: Mean percentage change in the left ventricular contractility (dP/dt) in pentobarbital anesthetized dogs at 1 mg/kg; format: functional, Canis lupus familiaris, Heart left ventricle
Summary of the method: (§1)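 Pentobarbital-anesthetized dogs were given the agent intravenously at 1 and 3 mg/kg. Left ventricular dP/dt, heart rate and mean arterial pressure were monitored. Values are mean percent change from control ± SEM, n = 4.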

Canis familiaris [2] = experiment: Mean percentage change in the left ventricular contractility (dP/dt) in pentobarbital anesthetized dogs at 3 mg/kg; format: functional, Canis lupus familiaris, Heart left ventricle; summary of the method: as §1
Canis familiaris [3] = experiment: Percentage decrease in Mean arterial pressure in pentobarbital anesthetized dogs at 3 mg/kg; format: functional, Canis lupus familiaris, Artery; summary of the method: as §1
Canis lupus familiaris [4] = organism: Canis lupus familiaris; experiment: Percentage inhibition of cAMP PDE in canine brain tissue; format: tissue-based; settings: dose or concentration not given here
Mustela putorius furo [5] = organism: Mustela putorius furo; experiment: In vitro inotropic effect, 20% increase in the force of contraction of isolated ferret papillary muscle strips; format: functional; settings: Muscle tissue
Summary of the method: (§2)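 Isolated ferret papillary muscle in vitro. The read-out is the dose that gives a 20% rise in contractile force over control (EC20). "NR" means this rise was not reached at 100 μM.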

Canis familiaris [6] = experiment: Mean percentage change in heart rate of pentobarbital anesthetized dogs at 3 mg/kg; format: functional, Canis lupus familiaris; summary of the method: as §1
Canis familiaris [7] = experiment: Percentage decrease in Mean arterial pressure in pentobarbital anesthetized dogs at 1 mg/kg; format: functional, Canis lupus familiaris, Artery; summary of the method: as §1
[8] = (§3) Inhibition of cAMP PDE in canine cardiac tissue; set-up: species or system Canis lupus familiaris
Summary of the method: (§4)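 The enzyme was partially purified cAMP phosphodiesterase from canine brain or cardiac tissue. IC50 is the concentration giving 50% inhibition, taken from the mean of three separate dose-response determinations. Near the IC50, inhibition at the test doses ranged by less than ±8%.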

Canis familiaris [9] = experiment: Mean percentage change in heart rate of pentobarbital anesthetized dogs at 1 mg/kg; format: functional, Canis lupus familiaris; summary of the method: as §1
Canis familiaris [10] = experiment: Percentage decrease in Mean arterial pressure in pentobarbital anesthetized dogs at 0.1 mg/kg; format: functional, Canis lupus familiaris, Artery
Summary of the method: (§5)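 Pentobarbital-anesthetized dogs received doses of 0.1 and 0.3 mg/kg. Left ventricular dP/dt, heart rate and mean arterial pressure were monitored. Values are mean percent change from control ± SEM, n = 6.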

Canis familiaris [11] = experiment: Percentage decrease in Mean arterial pressure in pentobarbital anesthetized dogs at 0.3 mg/kg; format: functional, Canis lupus familiaris, Artery; summary of the method: as §5
Canis familiaris [12] = experiment: Mean percentage change in heart rate of pentobarbital anesthetized dogs at 0.3 mg/kg; format: functional, Canis lupus familiaris; summary of the method: as §5
Canis familiaris [13] = experiment: Mean percentage change in the left ventricular contractility (dP/dt) in pentobarbital anesthetized dogs at 0.3 mg/kg; format: functional, Canis lupus familiaris, Heart left ventricle; summary of the method: as §5
Canis familiaris [14] = experiment: Mean percentage change in heart rate of pentobarbital anesthetized dogs at 0.1 mg/kg; format: functional, Canis lupus familiaris; summary of the method: as §5
Canis familiaris [15] = experiment: Mean percentage change in the left ventricular contractility (dP/dt) in pentobarbital anesthetized dogs at 0.1 mg/kg; format: functional, Canis lupus familiaris, Heart left ventricle; summary of the method: as §5
Canis lupus familiaris [16] = organism: Canis lupus familiaris; experiment: as §3; settings: concentration not given here; summary of the method: as §4
[17] = Inhibition of cAMP PDE from canine brain; set-up: species or system Canis lupus familiaris; summary of the method: as §4
Mustela putorius furo [18] = organism: Mustela putorius furo; experiment: In vitro inotropic effect, 20% increase in the force of contraction of isolated ferret papillary muscle strips (two EC20 determinations); format: functional; settings: Muscle tissue
Summary of the method: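 Contractile force was measured in isolated ferret papillary muscle in vitro. EC20 is the dose that gives a 20% increase in force. Two separate EC20 determinations were made.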

Mustela putorius furo [19] = organism: Mustela putorius furo; experiment: In vitro inotropic effect, 20% increase in the force of contraction of isolated ferret papillary muscle strips (Not reached at 100 uM); format: functional; settings: Muscle tissue; summary of the method: as §2
Canis lupus familiaris [20] = organism: Canis lupus familiaris; experiment: Inhibition of cAMP PDE in canine brain; settings: concentration not given here; summary of the method: as §4

Compound | Increase (Canis familiaris [1]) [%] | Increase (Canis familiaris [2]) [%] | Decrease (Canis familiaris [3]) [%] | inhibition (Canis lupus familiaris [4]) [%] | EC20 (Mustela putorius furo [5]) [µM] | Increase (Canis familiaris [6]) [%] | Decrease (Canis familiaris [7]) [%] | IC50 [8] [µM] | Increase (Canis familiaris [9]) [%] | inhibition (Canis lupus familiaris [16]) [%] | IC50 [17] [µM] | other results
CC1=C(c2ccc(-n3ccnc3C)cc2)CNC1=O | 14 | 33 | 10 | 10 | 10.2 | 14 | 6 | 30 | 7 | – | – | –
Cc1[nH]c(=O)c(C#N)cc1-c1ccncc1 [MILRINONE] | – | – | – | 34 | 0.5 | – | – | 5.5 | – | – | – | Decrease (Canis familiaris [10]): 13%; Decrease (Canis familiaris [11]): 30%; Increase (Canis familiaris [12]): 32%; Increase (Canis familiaris [13]): 81%; Increase (Canis familiaris [14]): 19%; Increase (Canis familiaris [15]): 57%
CCC1=C(c2ccc(-n3ccnc3C)cc2)CNC1=O | 52 | 80 | 30 | < 5 | 4.8 | 22 | 18 | 39 | 8 | – | – | –
COc1ccc(C2=CC(=O)NC2)cc1OC | – | – | – | – | – | – | – | – | – | 46 | 40 | EC20 (Mustela putorius furo [18]): 6.5 µM
CC1=C(c2ccc(-n3ccnc3)cc2)CNC1=O | 40 | 75 | 14 | 16 | 2.3 | 19 | 3 | 25 | 7 | – | – | –
COc1ccc(C2CNC(=O)C2)cc1OC1CCCC1 (configuration not stated) [ROLIPRAM] | – | – | – | – | – | – | – | – | – | 28 | 0.8 | EC20 (Mustela putorius furo [19]): inactive
COc1ccc(C2=C(C)C(=O)NC2)cc1OC | – | – | – | – | 3.8 | – | – | 26 | – | – | 100 | –
COc1ccc(C2CNC(=O)C2)cc1OC (configuration not stated) | – | – | – | – | – | – | – | – | – | 3 | – | inhibition (Canis lupus familiaris [20]): 36%; EC20 (Mustela putorius furo [19]): Not reached
CCC1=C(c2ccc(-n3ccnc3)cc2)CNC1=O | 21 | 44 | 22 | 10 | 10.7 | 21 | 13 | 48 | 9 | – | – | –
